Source: ChEMBL document CHEMBL4823271, “Synthesis and structure-activity relationship of new chalcone linked 5-phenyl-3-isoxazolecarboxylic acid methyl esters potentially active against drug resistant Mycobacterium tuberculosis” (Eur J Med Chem, 2021)
Values after ≈ are worked out from the molar mass of the structure shown. Active and inactive are the calls of the source. The calls are words filed in the database; no cut-off is given here.

What was measured:
[1] = test system: Mycobacterium tuberculosis; assay: Antitubercular activity against Mycobacterium tuberculosis H37Rv assessed as bacterial growth inhibition after 7 days by broth microdilution assay; assay type: functional; conditions: 168 h, dose 0.03-64 µg/ml, time 7 day
Procedure, shortened: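 Compounds were tested in broth microdilution from 64 downward, incubated 37 °C for 7 days, then resazurin (PrestoBlue) added. MIC is the lowest concentration preventing the blue-to-pink change, run in triplicate, reporting the value obtained at least twice of three.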

[2] = Cytotoxicity against African green monkey vero cells assessed as reduction in cell viability measured after 72 hrs by MTT assay; assay type: cell-based; conditions: chlorocebus sabaeus
Procedure, shortened: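 Vero cells seeded at ~10³ cells/well and grown 24 h at 37 °C, 5% CO₂, then exposed to compound (100 to 5 mg/l) for 72 h. MTT was added […] for 4 h and formazan dissolved in DMSO. CC50 is the lowest concentration giving 50% viability reduction. Doxorubicin was the positive control, run in triplicate.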

[3] = Selectivity index, ratio of CC50 for African green monkey Vero cells to MIC for Antitubercular activity against Mycobacterium tuberculosis H37Rv; assay type: toxicity; conditions: read-out: Selectivity Index
Procedure, shortened: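 Selectivity index calculated as Vero CC50 (MTT, 72 h) divided by the H37Rv MIC from the resazurin broth microdilution assay.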

[4] = test system: Mycobacterium tuberculosis; assay: Antimycobacterial activity against Mycobacterium tuberculosis H37Rv ATCC 27294 assessed as reduction in bacterial growth incubated for […] by broth microdilution assay; assay type: functional
[5] = test system: Mycobacteroides abscessus; assay: Antimycobacterial activity against Mycobacterium abscessus ATCC 19977 assessed as visible growth inhibition incubated for 16 to 18 hrs; assay type: functional, organism-based; conditions: time 16-18 hrs
[6] = test system: Mycolicibacterium fortuitum; assay: Antimycobacterial activity against Mycobacterium fortuitum ATCC 6841 assessed as visible growth inhibition incubated for 16 to 18 hrs; assay type: functional, organism-based; conditions: time 16-18 hrs
Mycobacteroides chelonae = assay: Antimycobacterial activity against Mycobacterium chelonae ATCC 35752 assessed as visible growth inhibition incubated for 16 to 18 hrs; assay type: functional, organism-based; conditions: time 16-18 hrs
[7] = test system: Mycobacterium tuberculosis; assay: Antimycobacterial activity against Mycobacterium tuberculosis H37Rv assessed as reduction in CFU at 10 times MIC concentration measured up to 6 days by time kill assay; assay type: functional, organism-based; conditions: time day <=6
Procedure, shortened: (§1)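 Time-kill: H37Rv at ~10⁵ CFU/mL in 96-well plates with compound at 1x or 10x MIC, 37 °C for 6 days. At time-points, samples were serially two-fold diluted in normal saline and plated on 7H11 agar with OADC. Colonies were counted after […] at 37 °C, and CFU/mL was plotted against time with and without compound.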

[8] = test system: Mycobacterium tuberculosis; assay: Antimycobacterial activity against Mycobacterium tuberculosis H37Ra; assay type: functional
[9] = test system: Mycobacterium tuberculosis; assay: Antimycobacterial activity against Mycobacterium tuberculosis H37Rv assessed as reduction in CFU at MIC concentration measured up to 6 days by time kill assay; assay type: functional, organism-based; conditions: time day <=6; procedure, shortened: as §1

SMILES	MIC [1] [µg/mL]	CC50 at 72 h [2] [µg/mL]	selectivity ratio [3]	MIC [4] [µg/mL]	Activity [5]	Activity [6]	Activity (Mycobacteroides chelonae)	Activity [7]	MIC [8] [µg/mL]	Activity [9]
CCOC(=O)c1cc(-c2cccc(NC(=O)c3ccc(/C=C/C(=O)c4ccc(Cl)cc4)cc3)c2)on1	0.5 (≈ 0.998 µM)	> 80	> 160	0.5 (≈ 0.998 µM)	inactive	inactive	inactive	–	–	–
COC(=O)c1cc(-c2cccc(NC(=O)c3ccc(/C=C/C(=O)c4ccccc4Cl)cc3)c2)on1	0.25 (≈ 0.513 µM)	> 25	> 100	0.25 (≈ 0.513 µM)	inactive	inactive	inactive	–	–	–
COC(=O)c1cc(-c2cccc(NC(=O)c3ccc(/C=C/C(=O)c4ccc(OC)cc4OC)cc3)c2)on1	0.25 (≈ 0.488 µM)	> 50	> 200	0.25 (≈ 0.488 µM)	inactive	inactive	inactive	–	–	–
CCCOc1ccc(C(=O)/C=C/c2ccc(C(=O)Nc3cccc(-c4cc(C(=O)OC)no4)c3)cc2)cc1	0.12 (≈ 0.235 µM)	> 40	> 320	0.12 (≈ 0.235 µM)	inactive	inactive	inactive	Active	–	–
COC(=O)c1cc(-c2cccc(NC(=O)c3ccc(/C=C/C(=O)c4ccc(N5CCOCC5)cc4)cc3)c2)on1	0.5 (≈ 0.93 µM)	> 20	> 40	5 (≈ 9.3 µM)	inactive	inactive	inactive	–	–	–
COC(=O)c1cc(-c2cccc(NC(=O)c3ccc(/C=C/C(=O)c4ccc(C)cc4)cc3)c2)on1	0.5 (≈ 1.07 µM)	> 80	> 160	5 (≈ 10.7 µM)	inactive	inactive	inactive	–	–	–
COC(=O)c1cc(-c2cccc(NC(=O)c3ccc(/C=C/C(=O)c4ccc(Cl)cc4)cc3)c2)on1	0.12 (≈ 0.246 µM)	> 50	> 416	0.12 (≈ 0.246 µM)	inactive	inactive	inactive	–	–	–
CO[C@H]1/C=C/O[C@@]2(C)Oc3c(C)c(O)c4c(O)c(c(/C=N/N5CCN(C)CC5)c(O)c4c3C2=O)NC(=O)/C(C)=C\C=C\[C@H](C)[C@H](O)[C@@H](C)[C@@H](O)[C@@H](C)[C@H](OC(C)=O)[C@@H]1C [RIFAMPIN]	0.03 (≈ 0.0365 µM)	–	–	0.06 (≈ 0.0729 µM)	–	–	–	–	–	–
COC(=O)c1cc(-c2cccc(NC(=O)c3ccc(/C=C/C(=O)c4ccccc4C)cc3)c2)on1	0.25 (≈ 0.536 µM)	> 25	> 100	0.25 (≈ 0.536 µM)	inactive	inactive	inactive	–	–	–
CCOC(=O)c1cc(/C=C/c2c(Cl)cncc2Cl)on1	0.18 (≈ 0.575 µM)	–	–	0.5 (≈ 1.6 µM)	–	–	–	–	–	–
COc1cc(/C=C/c2cc(/C=C/c3ccc(OC)c(OC)c3)no2)ccc1O	–	–	–	–	–	–	–	–	0.09 (≈ 0.237 µM)	–
COC(=O)c1cc(-c2ccc(NC(=O)c3ccc(/C=C/C(=O)c4ccc(Cl)cc4)cc3)cc2)on1	0.06 (≈ 0.123 µM)	> 80	> 1330	0.06 (≈ 0.123 µM)	inactive	inactive	inactive	–	–	–
COC(=O)c1cc(-c2cccc(NC(=O)c3ccc(/C=C/C(=O)c4ccc(F)cc4F)cc3)c2)on1	0.12 (≈ 0.246 µM)	> 40	> 333	0.12 (≈ 0.246 µM)	inactive	inactive	inactive	–	–	–
COC(=O)c1cc(-c2cccc(NC(=O)c3ccc(/C=C/C(=O)c4ccc(CC(C)C)cc4)cc3)c2)on1	0.12 (≈ 0.236 µM)	> 10	> 84	0.12 (≈ 0.236 µM)	inactive	inactive	inactive	–	–	–
COC(=O)c1cc(-c2cccc(NC(=O)c3ccc(/C=C/C(=O)c4cccc(Cl)c4)cc3)c2)on1	0.25 (≈ 0.513 µM)	> 2.5	> 10	0.25 (≈ 0.513 µM)	inactive	inactive	inactive	–	–	–
COC(=O)c1cc(-c2cccc(NC(=O)c3ccc(/C=C/C(=O)c4ccc(Cl)cc4Cl)cc3)c2)on1	0.5 (≈ 0.959 µM)	> 40	> 80	0.5 (≈ 0.959 µM)	inactive	inactive	inactive	–	–	–
CCOc1ccc(C(=O)/C=C/c2ccc(C(=O)Nc3cccc(-c4cc(C(=O)OC)no4)c3)cc2)cc1	0.25 (≈ 0.504 µM)	> 40	> 160	0.25 (≈ 0.504 µM)	inactive	inactive	inactive	Active	–	Active
